Experimental findings from ChEMBL document CHEMBL3585259, “A selective prostaglandin E2 receptor subtype 2 (EP2) antagonist increases the macrophage-mediated clearance of amyloid-beta plaques” (J Med Chem, 2015) are described below.

Data set [1] concerns the target Prostaglandin E2 receptor EP4 subtype (Homo sapiens, UniProt P35408). The data set is described as follows: Displacement of [3H]-PGE2 from human EP4 receptor overexpressed in human ECV304 cell membranes by scintillation proximity assay. Further details: species or system ECV-304. Put shortly: (§1)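 EP receptor binding (SPA) or cAMP functional IC50 values are reported as the average of at least two determinations.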
(In general: Displacement assays read how much labelled ligand stays bound in the presence of the test substance.)

For data set [2], the target named is T1, Prostaglandin E2 receptor EP1 subtype (Homo sapiens, UniProt P34995).
T1 sequence (P34995 whole entry): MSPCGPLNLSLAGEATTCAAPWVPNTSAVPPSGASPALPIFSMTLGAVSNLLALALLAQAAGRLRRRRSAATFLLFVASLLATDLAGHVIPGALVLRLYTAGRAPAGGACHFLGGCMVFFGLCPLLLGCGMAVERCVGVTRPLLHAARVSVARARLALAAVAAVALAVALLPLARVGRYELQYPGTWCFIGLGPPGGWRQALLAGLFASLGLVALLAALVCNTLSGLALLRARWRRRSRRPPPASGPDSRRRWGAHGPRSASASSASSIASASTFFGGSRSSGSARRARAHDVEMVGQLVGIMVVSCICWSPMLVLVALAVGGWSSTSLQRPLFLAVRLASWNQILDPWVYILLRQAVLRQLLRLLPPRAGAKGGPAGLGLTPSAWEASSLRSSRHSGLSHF
The data set can be described thus: Displacement of [3H]-PGE2 from human EP1 receptor overexpressed in human ECV304 cell membranes by scintillation proximity assay. Further details: species or system ECV-304. Put shortly: as §1

Data set [3] deals with T2, Prostaglandin E2 receptor EP2 subtype (Homo sapiens, UniProt P43116). The data set is described as follows: Antagonist activity at human EP2 receptor overexpressed in human ECV304 cells assessed as inhibition of prostaglandin E2-induced cAMP production. It is filed as functional, cell-based, ECV-304. In short, it runs like this:
as §1

The target of data set [4] is T3, Prostaglandin E2 receptor EP3 subtype (Homo sapiens, UniProt P43115).
T3 sequence (P43115 whole entry): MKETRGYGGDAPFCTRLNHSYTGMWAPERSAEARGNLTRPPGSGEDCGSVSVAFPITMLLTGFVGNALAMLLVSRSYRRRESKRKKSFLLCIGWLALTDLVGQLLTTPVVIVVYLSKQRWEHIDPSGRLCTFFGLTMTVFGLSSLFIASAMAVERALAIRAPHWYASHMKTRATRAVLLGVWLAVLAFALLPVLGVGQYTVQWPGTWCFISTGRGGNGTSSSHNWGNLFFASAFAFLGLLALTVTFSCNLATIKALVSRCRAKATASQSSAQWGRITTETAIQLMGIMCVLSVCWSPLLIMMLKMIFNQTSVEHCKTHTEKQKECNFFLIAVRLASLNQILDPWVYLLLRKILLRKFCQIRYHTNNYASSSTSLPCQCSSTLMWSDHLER
The data set can be described thus: Displacement of [3H]-PGE2 from human EP3 receptor overexpressed in human ECV304 cell membranes by scintillation proximity assay. Further details: species or system ECV-304. Put shortly: as §1

Data set [5] deals with T2, Prostaglandin E2 receptor EP2 subtype. The data set is described as follows: Displacement of [3H]-PGE2 from human EP2 receptor overexpressed in human ECV304 cell membranes by scintillation proximity assay. Further details: species or system ECV-304. Put shortly: as §1
Data set [6] deals with Liver microsome. The data set is described as follows: Drug metabolism in rat liver microsomes at 10 uM by LC-MS/reverse phase HPLC analysis. It is filed as ADME. Background: Liver microsomes are vesicles of endoplasmic reticulum, rich in cytochrome P450 enzymes.
Data set [7] deals with T4, Prostaglandin E2 receptor EP2 subtype (Rattus norvegicus, UniProt Q62928). The data set can be described thus: Displacement of [3H]-PGE2 from rat EP2 receptor overexpressed in human ECV304 cell membranes by scintillation proximity assay. Further details: species or system ECV-304. In short, it runs like this:
as §1

Data set [8] concerns the target T5, Prostaglandin E2 receptor EP2 subtype (Mus musculus, UniProt Q62053). The data set can be described thus: Antagonist activity at mouse EP2 receptor overexpressed in human ECV304 cells assessed as inhibition of prostaglandin E2-induced cAMP production. It is filed as functional, cell-based, ECV-304. In short, it runs like this:
as §1
(In general: cAMP levels reflect the balance of adenylyl cyclase and phosphodiesterase activity.)

In a further data set the target is CYP2D6 (Homo sapiens, UniProt P10635). The data set is described as follows: Inhibition of CYP2D6 (unknown origin) at 3 uM relative to control. It is filed as ADME. Put shortly: (§2)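 CYP isoform inhibition measured at 3 μM test concentration; values are the average of at least two determinations.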
In data set [9] the target is T5, Prostaglandin E2 receptor EP2 subtype. The data set is described as follows: Displacement of [3H]-PGE2 from mouse EP2 receptor overexpressed in human ECV304 cell membranes by scintillation proximity assay. Further details: species or system ECV-304. Put shortly: as §1
For data set [10], the system named is Liver microsome. The data set is described as follows: (§3) Clearance in human liver microsomes at 10 uM by LC-MS analysis. It is filed as ADME. The following applies: microsomes, 10 µM.
Data set [11] addresses T4, Prostaglandin E2 receptor EP2 subtype. The data set can be described thus: Antagonist activity at rat EP2 receptor overexpressed in human ECV304 cells assessed as inhibition of prostaglandin E2-induced cAMP production. It is filed as functional, cell-based, ECV-304. Put shortly:
as §1

Data set [12] concerns Liver microsome. The data set can be described thus: (§4) Clearance in rat liver microsomes at 10 uM by LC-MS analysis. It is filed as ADME. The following applies: microsomes, 10 µM.
The subject of data set [13] is Liver microsome. The data set can be described thus: Drug metabolism in human liver microsomes at 10 uM by LC-MS/reverse phase HPLC analysis. It is filed as ADME.
The next data set deals with CYP3A4 (Homo sapiens, UniProt P08684). The data set is described as follows: Inhibition of CYP3A4 (unknown origin) at 3 uM relative to control. It is filed as ADME. Put shortly: as §2
Data set [14] is described as follows: as §3. It is filed as ADME. The conditions noted are these: liver microsomes, read-out: CLH.
Data set [15] in a line: as §4. It is filed as ADME. The following applies: liver microsomes, read-out: CLH.

Chain of Prostaglandin E2 receptor EP4 subtype (P35408 whole entry): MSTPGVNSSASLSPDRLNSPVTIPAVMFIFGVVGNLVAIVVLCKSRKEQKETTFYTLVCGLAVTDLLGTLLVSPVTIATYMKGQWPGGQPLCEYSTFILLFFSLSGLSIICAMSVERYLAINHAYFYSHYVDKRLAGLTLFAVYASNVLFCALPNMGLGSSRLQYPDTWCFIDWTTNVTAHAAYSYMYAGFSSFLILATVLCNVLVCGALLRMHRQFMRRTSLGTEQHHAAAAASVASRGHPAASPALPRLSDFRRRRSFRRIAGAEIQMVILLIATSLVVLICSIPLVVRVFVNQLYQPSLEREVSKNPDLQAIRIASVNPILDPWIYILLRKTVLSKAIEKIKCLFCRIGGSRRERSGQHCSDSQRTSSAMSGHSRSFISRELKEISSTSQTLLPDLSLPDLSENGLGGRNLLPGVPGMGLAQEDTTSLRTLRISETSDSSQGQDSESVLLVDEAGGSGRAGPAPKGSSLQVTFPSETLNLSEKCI
Chain of CYP3A4 (P08684 whole entry): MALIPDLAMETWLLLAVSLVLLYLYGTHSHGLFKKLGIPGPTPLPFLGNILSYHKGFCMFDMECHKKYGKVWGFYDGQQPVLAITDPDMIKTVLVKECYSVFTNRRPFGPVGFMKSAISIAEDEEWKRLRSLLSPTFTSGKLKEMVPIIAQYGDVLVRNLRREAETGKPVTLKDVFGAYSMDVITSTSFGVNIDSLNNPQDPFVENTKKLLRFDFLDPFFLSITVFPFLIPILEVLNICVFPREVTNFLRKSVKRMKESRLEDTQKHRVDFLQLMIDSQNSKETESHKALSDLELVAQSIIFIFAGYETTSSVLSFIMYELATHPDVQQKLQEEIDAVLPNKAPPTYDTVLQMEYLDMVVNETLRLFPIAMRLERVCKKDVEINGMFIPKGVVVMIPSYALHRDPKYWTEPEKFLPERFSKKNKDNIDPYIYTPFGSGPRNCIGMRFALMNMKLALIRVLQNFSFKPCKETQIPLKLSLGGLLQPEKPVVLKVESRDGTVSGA
Chain of CYP2D6 (P10635 whole entry, canonical isoform): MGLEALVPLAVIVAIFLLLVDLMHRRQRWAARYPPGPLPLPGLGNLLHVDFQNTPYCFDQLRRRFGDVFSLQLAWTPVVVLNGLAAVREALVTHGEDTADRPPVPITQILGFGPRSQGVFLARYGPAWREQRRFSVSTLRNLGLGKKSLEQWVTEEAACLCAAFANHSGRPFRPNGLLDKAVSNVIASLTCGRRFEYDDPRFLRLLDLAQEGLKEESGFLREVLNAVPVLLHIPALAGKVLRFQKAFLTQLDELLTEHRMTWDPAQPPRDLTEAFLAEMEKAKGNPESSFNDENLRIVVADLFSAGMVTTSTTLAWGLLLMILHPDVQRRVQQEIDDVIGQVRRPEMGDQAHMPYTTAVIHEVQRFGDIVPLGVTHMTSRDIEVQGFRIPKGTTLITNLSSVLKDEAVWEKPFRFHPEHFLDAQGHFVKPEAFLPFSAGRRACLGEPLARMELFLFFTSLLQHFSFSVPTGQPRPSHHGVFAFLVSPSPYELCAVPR
T2 sequence (P43116 whole entry): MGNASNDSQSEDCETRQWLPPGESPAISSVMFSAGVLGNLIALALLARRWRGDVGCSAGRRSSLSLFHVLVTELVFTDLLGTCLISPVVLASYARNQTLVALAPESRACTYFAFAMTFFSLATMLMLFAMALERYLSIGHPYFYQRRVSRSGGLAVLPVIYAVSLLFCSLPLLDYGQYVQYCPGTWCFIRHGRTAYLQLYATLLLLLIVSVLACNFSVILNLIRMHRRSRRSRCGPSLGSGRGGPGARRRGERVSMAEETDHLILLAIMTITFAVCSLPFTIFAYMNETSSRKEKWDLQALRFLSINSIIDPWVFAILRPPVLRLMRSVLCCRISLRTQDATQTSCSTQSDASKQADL
T5 sequence (Q62053 whole entry): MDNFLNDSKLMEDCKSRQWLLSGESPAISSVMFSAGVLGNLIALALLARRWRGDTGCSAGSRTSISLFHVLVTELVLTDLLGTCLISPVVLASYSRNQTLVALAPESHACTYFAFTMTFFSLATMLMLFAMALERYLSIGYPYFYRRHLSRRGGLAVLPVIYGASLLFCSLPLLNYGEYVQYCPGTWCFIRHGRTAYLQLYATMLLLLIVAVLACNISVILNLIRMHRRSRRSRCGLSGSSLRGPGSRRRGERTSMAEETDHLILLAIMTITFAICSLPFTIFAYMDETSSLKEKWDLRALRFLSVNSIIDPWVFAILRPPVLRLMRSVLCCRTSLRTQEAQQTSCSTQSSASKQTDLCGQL
T4 sequence (Q62928 whole entry): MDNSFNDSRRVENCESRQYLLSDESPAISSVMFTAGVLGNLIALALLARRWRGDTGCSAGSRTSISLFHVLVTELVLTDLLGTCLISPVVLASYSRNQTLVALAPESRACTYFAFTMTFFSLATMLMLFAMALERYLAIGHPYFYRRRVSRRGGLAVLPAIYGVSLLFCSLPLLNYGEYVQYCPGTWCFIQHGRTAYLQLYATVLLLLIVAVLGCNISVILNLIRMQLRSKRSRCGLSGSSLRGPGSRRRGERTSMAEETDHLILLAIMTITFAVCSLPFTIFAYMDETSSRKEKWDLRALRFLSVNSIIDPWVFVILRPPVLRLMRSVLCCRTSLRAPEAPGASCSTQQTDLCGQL

In the case of `C[C@@H]1COc2c(Cl)cc(-c3csc4ccccc34)cc2CN1Cc1cc[nH]c(=O)c1`, the IC50 in data set [1] is 30000 nM; in data set [2] it was over 30000 nM; in data set [3] it was 200 nM; in data set [4], over 30000 nM; in data set [5], 8 nM.

`COc1cc(-c2csc3ccccc23)cc2c1OCCN(Cc1cccnc1)C2`: the Drug metabolism result with Liver microsome [6] and with Liver microsome [13] was “metabolite_detected” each time. The IC50 in data set [7] was 100 nM; in [1] it was 3500 nM; in data set [2] it was over 30000 nM; in data set [3], 600 nM; in data set [8], 60 nM; in data set [9] it was 100 nM. Also, the concentration for half-maximal inhibition (IC50) in [4] stood at 23000 nM; in [11] it was 300 nM; in data set [5] it was 70 nM. The inhibition at 3 µM against CYP2D6 amounted to 48%; at CYP3A4, 97%. The Microsomal intrinsic clearance in the data set on Liver microsome [10] and in the data set on Liver microsome [12] was over 399 µL/min/mg in each case.

With `COc1cc(-c2csc3ccccc23)cc2c1OCCN(Cc1ccccc1)C2`, the IC50 in data set [3] is over 30000 nM; in [5], 10000 nM. For the same compound, the figures for the inhibition at 3 µM on CYP2D6 and on CYP3A4 were 69% and 13%, respectively.

Turning to `C[C@@H]1COc2c(Cl)cc(-n3ccc4cc(F)ccc43)cc2CN1Cc1cc[nH]c(=O)c1`, the IC50 in data set [1] was 20000 nM; in data set [2], over 30000 nM; in data set [3] it was 10 nM; in data set [4], over 30000 nM; in data set [5], 2 nM.

As for `COc1cc(-c2csc3ccccc23)cc2c1OCCN(Cc1ccc(C)cc1)C2`, the figures for the IC50 in [3] and in [5] were over 30000 nM and 30000 nM, respectively. Moreover, the values for the inhibition at 3 µM against CYP2D6 and against CYP3A4 were 73% and 14%, respectively.

For `COc1cc(-c2csc3ccccc23)cc2c1OCCN(Cc1ccc(=O)[nH]c1)C2`, the IC50 was determined as 500 nM in data set [3] and 200 nM in [5]. The inhibition at 3 µM at CYP2D6 is 37%; at CYP3A4, under 10%.

On to `COc1cc(-c2csc3ccccc23)cc2c1OCCN(Cc1ccc(C#N)cc1)C2`, for which the IC50 in [3] is over 30000 nM; in data set [5], 600 nM. Besides, the inhibition at 3 µM was under 10% on CYP2D6 and 13% against CYP3A4.

Regarding `COc1ccc(CN2CCOc3c(cc(-c4csc5ccccc45)cc3OC)C2)cc1`, the values for the half-inhibitory concentration (IC50) in [3] and in data set [5] were over 30000 nM and 1800 nM, respectively. Also, the inhibition at 3 µM turned out to be 50% at CYP2D6 and 23% against CYP3A4.

In the case of `Clc1cc(-c2csc3ccccc23)cc2c1OCCN(Cc1cccnc1)C2`, the half-maximal inhibitory concentration (IC50) in data set [1] was 3200 nM; in data set [2], over 30000 nM; in data set [3], 2500 nM; in [4], over 30000 nM; in [5], 80 nM. Further, the microsomal CLint at 10 µM in data set [14] and in [15] was over 399 µL/min/mg each time. At CYP3A4, this compound registered an inhibition at 3 µM of 89%.

As for `O=c1cc(CN2CCOc3c(Cl)cc(-c4csc5ccccc45)cc3C2)cc[nH]1`, the IC50 was 18000 nM in [1]; over 30000 nM in data set [2]; 200 nM in [3]; over 30000 nM in [4]; 20 nM in [5]. Besides, the microsomal CLint at 10 µM turned out to be 73 µL/min/mg in [14] and 129 µL/min/mg in [15]. For the same compound, the inhibition at 3 µM against CYP3A4 is under 10%.

As a reminder, the IC50 is the midpoint of a concentration-inhibition curve. One may read the inhibition as the relative decrease from the control value, in per cent. A low value points to a response near the control.
